High-throughput results from PubChem.
Hits are enriched below; roughly 3.7% of the tested compounds scored in any of these assays.
Kir21 block = inhibitors of mouse Kir2.1 inward-rectifier potassium channel; Inward rectifier potassium channel 2 (Mus musculus), P35561; HEK293-Kir2.1, FluxOR thallium flux fluorescence; stronger effect = lower value; B-score at 10 µM; 0.85% of 310,000 active;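 active means fluorescence ratio B-score at or below minus 3 SD of library scores, with starting-brightness B-score within 2 SD, cut at about -4.2 in these data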;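 further: channel flux triggered by added potassium and thallium sulfate stimulus; B-score of peak minus minimum fluorescence over baseline after thallium stimulus; more negative B-score means stronger Kir2.1 block with less thallium influx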
KCNQ1 inh = inhibitors of human KCNQ1 channel, primary screen, cell-based, thallium flux, high-throughput | Potassium voltage-gated channel subfamily KQT member 1 (Homo sapiens), P51787 | CHO-K1 KCNQ1, FluxOR thallium flux fluorescence; stronger effect = higher value | B-score at 10 µM | 1.3% of 310,000 active | AID 2642, 2010;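 active means compounds whose thallium flux B-score, printed positive for inhibition, exceeds three library SD while starting fluorescence stays within three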;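 further: channel opened by potassium depolarization with thallium stimulus after 20 min compound exposure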
KCNQ1 pot = potentiators or activators of KCNQ1 channel, primary screen, cell-based, thallium flux, high-throughput. Potassium voltage-gated channel subfamily KQT member 1 (Homo sapiens), P51787. CHO-K1 KCNQ1, thallium flux FluxOR fluorescence; stronger effect = higher value. B-score at 10 µM. 0.35% of 310,000 active;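 active means fluorescence ratio B-score, a plate-corrected score, at least three library SD, with initial intensity B-score within 5 SD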
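System: Stable KCNQ1 CHO-K1 line | Incubation: 90 min dye loading and 20 min compound exposure, both at room temperature | Measure: Ratio B score | Medium: Assay buffer for compound exposure, DMSO matched across wells | Compound dosing: Single-concentration screen | Probe or stimulus: K+/Tl+ depolarizing stimulus | Measured by: Kinetic FluxOR fluorescence, 10 s baseline plus 110 s post-stimulus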
hERG rescue = hERG rescue from dofetilide block, primary screen, cell-based, CHO-hERG, FluxOR thallium flux, dofetilide IC70 | Voltage-gated inwardly rectifying potassium channel KCNH2 (Homo sapiens), Q12809 | dofetilide IC70 present | activation (rescue from dofetilide block), less the hit threshold, % at 10 µM | 0.51% of 310,000 active | AID 1511, 2009;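 active means activation above the mean of controls blocked by dofetilide plus 5 SD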;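 further: thallium influx through hERG after potassium depolarization seen as dye fluorescence rise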
KCNK3 inh = human KCNK3 channel inhibitors, primary screen, CHO cells, FluxOR thallium flux, B-score. Potassium channel subfamily K member 3 (Homo sapiens), O14649. FluxOR fluorescence; stronger effect = lower value. B-score at 10 µM. 0.84% of 340,000 active. AID 602410, 2012;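 active means B-score under library mean minus 4 SD, starting fluorescence ratio at most library mean plus 5 SD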;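 further: more negative B-score means stronger inhibition of thallium flux through KCNK3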
KCNK9 inh = KCNK9 potassium channel inhibitors, primary screen, HEK293 cells, thallium flux | B-score at 10 µM | FluxOR thallium flux fluorescence; stronger effect = lower value | 1.2% of 310,000 active | Potassium channel subfamily K member 9 (Homo sapiens), Q9NPC2;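 active means ratio B-score over 3 SD below the library mean, with starting fluorescence within 5 SD of its mean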;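 further: negative B-score means less thallium flux so channel inhibition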
Target sequence (Q9NPC2 whole entry, looked up): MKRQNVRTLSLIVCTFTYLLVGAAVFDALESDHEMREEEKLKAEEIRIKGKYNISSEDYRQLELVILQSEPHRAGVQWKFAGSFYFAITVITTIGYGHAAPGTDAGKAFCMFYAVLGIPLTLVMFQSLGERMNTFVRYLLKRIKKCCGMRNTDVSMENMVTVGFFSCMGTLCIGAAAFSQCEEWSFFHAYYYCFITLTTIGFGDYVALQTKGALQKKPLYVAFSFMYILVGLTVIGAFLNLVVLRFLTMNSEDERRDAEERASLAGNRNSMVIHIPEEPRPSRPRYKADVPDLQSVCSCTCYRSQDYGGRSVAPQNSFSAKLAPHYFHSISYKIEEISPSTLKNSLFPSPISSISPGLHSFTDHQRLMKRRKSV
KCNK9 inh conf = KCNK9 potassium channel inhibitors, confirmation, HEK293 cells, thallium flux, duplicate | shares compounds with KCNK9 inh | FluxOR thallium flux fluorescence | inhibition, % at 10 µM | 43% of 4,900 active;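 active means thallium signal inhibited by more than 5 SD of the compound-free buffer control wells, on both duplicate plates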;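 further: 0% = assay buffer control wells without compound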
Kir2-1 spec = mouse Kir2.1 channel inhibition, confirmation, selectivity assay for KCNK9 modulator project, cell-based, HEK293, thallium flux; Kir2.1 cells, FluxOR thallium flux fluorescence; inhibition, % at 10 µM; 4% of 4,900 active; shares compounds with KCNK9 inh;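 active means thallium signal drop more than 5 SD beyond the mean of the no-compound control wells, seen in both duplicate plates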;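 further: signal is fluorescence rise after thallium addition divided by baseline fluorescence; plate controls were assay buffer only for no effect and full block by chlorpromazine control for full effect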
HEK293 Tl ctr = thallium flux in non-induced HEK293 cells, confirmation, counter-screen for KCNK9 inhibitor project, cell-based, second counter screen, non-induced KCNK9-HEK293. shares compounds with KCNK9 inh. FluxOR thallium flux. inhibition, % at 10 µM. 40% of 4,900 active;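 active means thallium signal drop beyond 5 SD of the untreated control mean, on both duplicate plates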;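 further: plate controls were buffer only IC0 wells for no effect and SID17386958 at its maximal inhibitory level for full effect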
Numbers without * were called inactive; i = inactive; / = no result shown.

SMILES | Kir21 block | KCNQ1 inh | KCNQ1 pot | hERG rescue | KCNK3 inh | KCNK9 inh | KCNK9 inh conf | Kir2-1 spec | HEK293 Tl ctr
O=C(CSc1nnc(CCc2ccccc2)n1-c1ccc(Cl)cc1)NCc1ccccc1 | -3.4 | i | i | -4 | i | i | / | / | /
COc1c(C)cc(C(=O)C2CCCN(C(=O)/C=C/c3ccccn3)C2)cc1C (centres undefined) | -0.45 | i | i | -16 | i | i | i | i | i
O=C(Nc1ccccc1N1CCCCC1)c1ccc([N+](=O)[O-])o1 | / | / | / | / | i | / | / | / | /
CCNC(=S)N(CCCN(C)C)Cc1cc2cc3c(cc2[nH]c1=O)OCCO3 | -0.29 | i | i | -3 | i | i | / | / | /
Cc1cc(C)c(NC(=O)CNC(=O)COC(=O)CNC(=O)c2ccc(Cl)cc2Cl)c(C)c1 | -2.8 | i | i | -9 | i | i | / | / | /
N#CCC(=O)N/N=C/c1cc(Br)ccc1OCc1cccc2ccccc12 | 0.01 | i | i | -5 | i | -10* | 47%* | i | 26%*
COc1ccc(CN(C)CC(O)COc2ccc(-c3ccccc3)cc2)cc1OC (centres undefined) | -0.48 | i | i | -18 | i | i | / | / | /
O=C(CCc1ccc(CCC(=O)c2cccs2)s1)c1cccs1 | 0 | i | i | -11 | i | -11* | 57%* | i | 38%*
COc1ccc(-c2nnc(NC(=O)c3ccc(S(=O)(=O)N4CCc5ccccc5C4)cc3)o2)cc1 | 1.6 | i | i | -2 | i | i | i | i | i
CCC1=NN(C(=O)c2cccc(Br)c2)C(O)(c2ccc(Br)cc2)C1 (centres undefined) | 0 | 8* | i | -14 | i | -10* | 42%* | i | 26%*
O=C(c1c[nH]c2ccccc12)C(Cl)c1ccccc1 (centres undefined) | -0.17 | i | i | 0 | i | i | / | / | /
COc1ccc2cc(C(=O)C3CCCN(C(=O)/C=C/c4ccccn4)C3)ccc2c1 (centres undefined) | -3.4 | i | i | -5 | i | i | i | i | i
O=C(c1ccccc1Sc1ccccc1[N+](=O)[O-])N1CCCCC1 | -0.36 | i | i | 4 | i | i | i | i | i
Cc1cccc(NC(=O)CN2CCC(C(=O)c3ccc4c(c3)OCCO4)CC2)c1 | 1.6 | i | i | -10 | i | i | i | i | i
COC(=O)CSc1nc(-c2ccccc2)cc(-c2ccco2)c1C#N | 0.67 | i | i | -2 | i | -8.9* | 31%* | i | 28%*
Cc1ccc(Nc2nc(CSc3nnc(-c4cccnc4)n3-c3ccccc3C)cs2)cc1 | 1.2 | i | i | -14 | i | -9.9* | i | i | i
Cc1c(C(=O)Nc2ccc(-c3nnc4n3CCCCC4)cc2)oc2c1ccc1ccccc12 | 1.8 | i | i | -8 | i | -12* | i | i | 30%*
CCc1nn(C(CC)C(=O)NCC(C)c2ccccc2)c(=O)c2cc3occc3n12 (centres undefined) | 0.23 | i | i | -13 | i | i | / | / | /
C=C(C(=O)c1ccccc1)C(c1ccccc1)C(C)C(=O)c1ccccc1 (centres undefined) | -4.4* | i | i | -8 | i | -12* | 73%* | i | 44%*
COc1cc(OC)c(S(=O)(=O)Nc2ccccc2N2CCOCC2)cc1NC(C)=O | -0.35 | i | i | -14 | i | i | / | / | /
C=CCN1C(=O)c2ccc(C(=O)N(CC)CC(=O)Nc3ccc(OC)cc3)cc2C1=O | 1.4 | i | i | -13 | i | i | / | / | /
Cc1nc(SCC(=O)NCC2CCCO2)c2c(C)c(C)sc2n1 (centres undefined) | / | / | / | / | i | / | / | / | /
OC(CCCN1CCCCC1)(c1ccccc1)c1ccc(C(F)(F)F)cc1 (centres undefined) | / | / | / | / | i | / | / | / | /
CC(C)Cc1cc(C(=O)N2CCCC(C(=O)c3cc(F)ccc3F)C2)no1 (centres undefined) | 0.3 | i | i | -5 | i | i | i | i | i
CCN(C(=O)COC(=O)CNC(=O)C1CCCCC1)c1ccccc1 | / | / | / | / | i | / | / | / | /
SMILES | Kir21 block | KCNQ1 inh | KCNQ1 pot | hERG rescue | KCNK3 inh | KCNK9 inh | KCNK9 inh conf | Kir2-1 spec | HEK293 Tl ctr
CCCN(C(=O)CSc1cc(-c2ccccc2)c2ccc(OC)cc2n1)C1CCS(=O)(=O)C1 (centres undefined) | -0.05 | i | i | -5 | i | -8.4* | 48%* | i | 28%*
CC(C)NC(C(=O)Nc1cc(Cl)cc(Cl)c1)c1ccccc1 (centres undefined) | -0.83 | i | i | -11 | i | -9.3* | 34%* | i | 25%*
Cc1cccc(C(=O)N[C@H](C(=O)NCCc2ccc(Cl)cc2)C(C)C)c1 | -1.1 | i | i | -1 | i | i | / | / | /
Cc1cc2c3c([nH]c2cc1S(=O)(=O)NCc1ccc(CN2CCCCCC2)o1)CCCC3=O | -1 | i | i | -8 | i | i | / | / | /
Cc1c(Cl)cccc1NC(=O)N1CCCN(c2nc(-c3ccccc3)ns2)CC1 | 0.88 | i | i | -10 | i | i | / | / | /
CCN1CCN(C(=O)c2ccc(Cl)c(S(=O)(=O)N(C)c3ccccc3)c2)CC1 | / | / | / | / | i | / | / | / | /
COc1ccc(CCNc2oc(Cc3cccc4ccccc34)nc2C#N)cc1OC | -2.5 | i | i | -2 | i | -8.2* | 40%* | 37%* | 27%*
CCC1=NN2C(=N)/C(=C\c3cccn3-c3ccc(Cl)cc3)C(=O)N=C2S1 | 0.76 | i | i | -7 | i | i | i | i | i
CC1(c2ccc(OC(F)F)cc2)NC(=O)N(CC(=O)Nc2ccc3c(c2)OCO3)C1=O (centres undefined) | -1.1 | i | 13* | -16 | i | -9.8* | i | i | 31%*
CC(C)Cn1c(=O)c2c(nc3n2CCCN3CCc2ccccc2)n(C)c1=O | 0.34 | i | i | -18 | i | -8.6* | 46%* | i | i
